Measurements as given in ChEMBL document CHEMBL5523688, “Selective targeting of human TET1 by cyclic peptide inhibitors: Insights from biochemical profiling” (Bioorg Med Chem, 2024).

Key:
[1] = test system: Methylcytosine dioxygenase TET2 (Homo sapiens), Q6N021 [UNDEFINED MUTATION]; settings: time 20.0 min
[2] = biological target: Methylcytosine dioxygenase TET1 (Homo sapiens, UniProt Q8NFU7); test: Inhibition of N-terminal 3xFlag-tagged recombinant human TET1 catalytic domain (E1418 to V2136 residues) expressed in baculovirus infected Sf9 cells using 5-methylcytosine as substrate preincubated for 10 mins followed by substrate and DNA-cofactor addition measured after 30 mins by Alphascreen assay; settings: read-out: pIC50 (converted)
Sequence of Methylcytosine dioxygenase TET1 (Homo sapiens, UniProt Q8NFU7) (Q8NFU7 whole entry, the tested form may be a part): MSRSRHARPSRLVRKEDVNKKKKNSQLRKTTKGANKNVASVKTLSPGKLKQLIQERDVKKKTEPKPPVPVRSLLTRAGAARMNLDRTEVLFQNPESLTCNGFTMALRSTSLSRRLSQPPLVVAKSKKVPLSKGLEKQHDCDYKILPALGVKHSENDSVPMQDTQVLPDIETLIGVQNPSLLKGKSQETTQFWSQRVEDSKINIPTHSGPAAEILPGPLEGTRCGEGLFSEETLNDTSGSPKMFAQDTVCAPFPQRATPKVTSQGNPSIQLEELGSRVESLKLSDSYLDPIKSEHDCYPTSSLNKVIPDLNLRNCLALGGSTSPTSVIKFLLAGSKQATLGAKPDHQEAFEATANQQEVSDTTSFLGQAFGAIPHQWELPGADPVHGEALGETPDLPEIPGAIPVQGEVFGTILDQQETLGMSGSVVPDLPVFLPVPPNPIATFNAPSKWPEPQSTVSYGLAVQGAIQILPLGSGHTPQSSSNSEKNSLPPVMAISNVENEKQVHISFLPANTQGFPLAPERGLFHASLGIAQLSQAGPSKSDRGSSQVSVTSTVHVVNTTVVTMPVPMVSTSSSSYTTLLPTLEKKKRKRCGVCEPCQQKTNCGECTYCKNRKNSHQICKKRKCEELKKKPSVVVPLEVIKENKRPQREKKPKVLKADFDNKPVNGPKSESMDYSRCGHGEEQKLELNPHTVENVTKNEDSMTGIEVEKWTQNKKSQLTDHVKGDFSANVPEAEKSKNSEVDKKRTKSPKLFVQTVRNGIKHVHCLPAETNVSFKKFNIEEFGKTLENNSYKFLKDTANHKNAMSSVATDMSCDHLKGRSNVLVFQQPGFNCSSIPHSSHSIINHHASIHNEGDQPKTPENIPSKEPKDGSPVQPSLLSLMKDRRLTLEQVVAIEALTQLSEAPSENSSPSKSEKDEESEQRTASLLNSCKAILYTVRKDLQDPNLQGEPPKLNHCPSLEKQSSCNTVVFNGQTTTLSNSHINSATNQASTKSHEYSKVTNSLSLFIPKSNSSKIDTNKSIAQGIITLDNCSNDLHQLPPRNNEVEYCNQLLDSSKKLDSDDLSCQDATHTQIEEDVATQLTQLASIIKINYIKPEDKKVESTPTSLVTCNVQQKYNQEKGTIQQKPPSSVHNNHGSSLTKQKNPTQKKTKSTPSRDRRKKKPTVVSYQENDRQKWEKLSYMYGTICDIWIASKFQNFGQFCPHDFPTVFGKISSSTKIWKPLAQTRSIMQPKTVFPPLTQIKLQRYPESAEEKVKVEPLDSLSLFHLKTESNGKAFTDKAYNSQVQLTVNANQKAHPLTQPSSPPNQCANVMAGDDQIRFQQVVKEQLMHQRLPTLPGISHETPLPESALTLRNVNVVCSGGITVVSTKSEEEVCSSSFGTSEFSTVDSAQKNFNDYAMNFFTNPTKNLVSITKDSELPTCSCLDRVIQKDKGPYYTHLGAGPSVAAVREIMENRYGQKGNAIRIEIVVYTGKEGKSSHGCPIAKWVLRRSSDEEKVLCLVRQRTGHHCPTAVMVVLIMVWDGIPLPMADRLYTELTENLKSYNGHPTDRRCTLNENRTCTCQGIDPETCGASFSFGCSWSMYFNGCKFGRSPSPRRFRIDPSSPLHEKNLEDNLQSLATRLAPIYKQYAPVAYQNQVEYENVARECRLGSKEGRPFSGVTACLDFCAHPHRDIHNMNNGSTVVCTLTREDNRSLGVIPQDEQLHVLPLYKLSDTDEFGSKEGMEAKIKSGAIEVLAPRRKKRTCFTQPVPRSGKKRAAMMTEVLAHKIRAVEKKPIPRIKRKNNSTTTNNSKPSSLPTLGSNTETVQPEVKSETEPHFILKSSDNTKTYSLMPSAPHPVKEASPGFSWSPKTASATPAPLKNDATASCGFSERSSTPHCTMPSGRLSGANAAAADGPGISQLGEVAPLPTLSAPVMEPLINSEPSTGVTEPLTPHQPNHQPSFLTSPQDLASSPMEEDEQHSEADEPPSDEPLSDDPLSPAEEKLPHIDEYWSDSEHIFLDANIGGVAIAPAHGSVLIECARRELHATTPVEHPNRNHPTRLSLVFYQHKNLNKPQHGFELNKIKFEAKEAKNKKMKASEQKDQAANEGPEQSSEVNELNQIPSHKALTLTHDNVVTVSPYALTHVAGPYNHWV
How it was run: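 TET1 catalytic domain (E1418–V2136, Sf9 baculovirus) at 2 nM was preincubated 10 min with inhibitor (1% DMSO) in HEPES 50 mM pH 7.3, 150 mM NaCl, 0.1% BSA, 0.01% Tween-20. Reaction was started with ascorbate 200 µM, Fe(II) 20 µM, 2OG 20 µM and 5mC ssDNA 10 nM, run 30 min, then EDTA-quenched. Anti-5hmC antibody with AlphaScreen beads, 45–60 min, luminescence read. Three independent replicates.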

[3] = biological target: Methylcytosine dioxygenase TET1 (Mus musculus, UniProt Q3URK3); test: Inhibition of recombinant mouse TET1 catalytic domain (E1367 to V2039 residues) expressed in baculovirus expression system using 5-methylcytosine as substrate preincubated for 10 mins followed by substrate and DNA-cofactor addition measured after 9 mins by Alphascreen assay
How it was run: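 Murine Tet1 catalytic domain (E1367–V2039, High Five baculovirus) at 2 nM was preincubated 10 min with inhibitor (1% DMSO) in HEPES 50 mM pH 7.3, NaCl 150 mM, BSA 0.1%, Tween-20 0.01%. Ascorbate 200 µM, Fe(II) 20 µM, 2OG 20 µM and 5mC ssDNA 10 nM were added; reaction ran 9 min, then EDTA-quenched. AlphaScreen anti-5hmC detection by luminescence.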

[4] = biological target: Methylcytosine dioxygenase TET3 (Homo sapiens, UniProt O43151); test: Inhibition of recombinant human TET3 catalytic domain (E824 to I1795 residues) expressed in baculovirus infected Sf9 cells using 5-methylcytosine as substrate preincubated for 10 mins followed by substrate and DNA-cofactor addition measured after 10 mins by Alphascreen assay; settings: read-out: pIC50 (converted)
[5] = biological target: T1, Methylcytosine dioxygenase TET2 (Homo sapiens, UniProt Q6N021); test: (§1) Inhibition of N-terminal His-tagged recombinant human TET2 catalytic domain LCIdel mutant (D1129 to G1936 residues with Y1481 to N1843 replaced by 3 x GGGGS linker) expressed in Escherichia coli BL21 (DE3) using 5-methylcytosine as substrate preincubated for 10 mins followed by substrate and DNA-cofactor addition measured after 10 mins by Alphascreen assay
[6] = biological target: T1, Methylcytosine dioxygenase TET2; test: as §1, with “after 12” for “after 10”, “by SPE-MS analysis” for “by Alphascreen assay”

Structure (SMILES) | deltapIC50 [1] | IC50 [2] [nM] | IC50 [3] [nM] | IC50 [4] [nM] | pIC50 [5] | pIC50 [6]
CC[C@H](C)[C@@H]1NC(=O)[C@H](CO)NC(=O)[C@H](CCCNC(=N)N)NC(=O)[C@H](CC(C)C)NC(=O)[C@H](Cc2c[nH]cn2)NC(=O)[C@H](CC(C)C)NC(=O)[C@@H]2CCCN2C(=O)[C@H]([C@@H](C)CC)NC(=O)[C@@H](Cc2c[nH]c3ccccc23)NC(=O)CSC[C@@H](C(N)=O)NC(=O)[C@H](CO)NC(=O)[C@H](CCCNC(=N)N)NC(=O)CNC(=O)[C@H](CC(N)=O)NC(=O)[C@H](Cc2ccc(O)cc2)NC(=O)[C@H](C)NC(=O)[C@H](CC(C)C)NC1=O | 0.2 | 692 | 27500 | 18200 | 4.65 | 4.85
C[C@@H]1NC(=O)[C@H](Cc2c[nH]c3ccccc23)NC(=O)[C@H](Cc2ccc(O)cc2)NC(=O)[C@H](Cc2ccc(O)cc2)NC(=O)[C@H](CCCCN)NC(=O)[C@H](CC(=O)O)NC(=O)[C@H]([C@@H](C)O)NC(=O)[C@@H](Cc2c[nH]c3ccccc23)NC(=O)CSC[C@@H](C(N)=O)NC(=O)[C@H](CO)NC(=O)[C@H](Cc2c[nH]c3ccccc23)NC(=O)[C@H](Cc2c[nH]c3ccccc23)NC(=O)[C@H]([C@@H](C)O)NC(=O)[C@H](Cc2ccc(O)cc2)NC1=O | -0.79 | 794 | 4370 | 3550 | 5.41 | 4.62
CC[C@H](C)[C@H](NC(=O)[C@H](CC(C)C)NC(=O)[C@@H](Cc1ccc(O)cc1)NC(C)=O)C(=O)N[C@@H](Cc1ccc(O)cc1)C(=O)N[C@@H](C)C(=O)N[C@@H](Cc1ccc(O)cc1)C(=O)N[C@@H](Cc1ccc(O)cc1)C(=O)N[C@H](C(=O)N[C@@H](Cc1c[nH]c2ccccc12)C(=O)N[C@@H](Cc1c[nH]c2ccccc12)C(=O)N[C@@H](CCC(=O)O)C(=O)N[C@@H](Cc1cnc[nH]1)C(=O)N[C@@H](CO)C(=O)N[C@@H](CS)C(N)=O)[C@@H](C)O | – | 70800 | – | 30900 | < 4 | –
C[C@@H]1NC(=O)[C@H](Cc2ccccc2)NC(=O)[C@H](Cc2ccc(O)cc2)NC(=O)[C@H](Cc2ccc(O)cc2)NC(=O)[C@H](CCCNC(=N)N)NC(=O)[C@@H](Cc2ccc(O)cc2)NC(=O)CSC[C@@H](C(N)=O)NC(=O)[C@H](C)NC(=O)[C@H](Cc2c[nH]c3ccccc23)NC(=O)[C@H](Cc2c[nH]c3ccccc23)NC(=O)[C@H]([C@@H](C)O)NC(=O)[C@H](Cc2ccc(O)cc2)NC1=O | -0.5 | 468 | 3630 | 2750 | 5.52 | ~ 5
CC(C)C[C@@H]1NC(=O)[C@H](Cc2ccc(O)cc2)NC(=O)[C@H](Cc2c[nH]c3ccccc23)NC(=O)[C@@H](Cc2ccc(O)cc2)NC(=O)CSC[C@@H](C(N)=O)NC(=O)[C@H](Cc2ccccc2)NC(=O)[C@H](Cc2c[nH]c3ccccc23)NC(=O)[C@@H]2CCCN2C(=O)[C@H](C(C)C)NC(=O)[C@H](CCCNC(=N)N)NC(=O)[C@H](Cc2ccc(O)cc2)NC(=O)[C@H](CO)NC(=O)[C@@H]2CCCN2C1=O | -0.3 | 174 | 3470 | 2400 | 5.49 | 5.19
CC[C@H](C)[C@@H]1NC(=O)[C@H](Cc2ccccc2)NC(=O)[C@H](Cc2ccc(O)cc2)NC(=O)[C@H](CC(C)C)NC(=O)[C@H](CCCNC(=N)N)NC(=O)[C@H](C)NC(=O)[C@H](Cc2c[nH]c3ccccc23)NC(=O)[C@H](Cc2c[nH]c3ccccc23)NC(=O)[C@@H]2CCCN2C(=O)[C@H](C(C)C)NC(=O)[C@H](Cc2ccc(O)cc2)NC(=O)[C@@H](Cc2ccccc2)NC(=O)[C@H](CCCCN)NC(=O)[C@@H](Cc2ccc(O)cc2)NC(=O)CSC[C@H](C(N)=O)NC(=O)CNC1=O | -0.43 | 240 | 1100 | 1020 | 5.95 | 5.52
